Assay [1] concerns Trypanosoma cruzi. Briefly: Antitrypanosomal activity against Trypanosoma cruzi Tulahuen 2 epimastigotes assessed as parasite growth inhibition after 5 days. It is filed as functional, organism-based. Conditions: Trypanosoma cruzi, Tulahuen 2, 120 h. Summed up: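 Tulahuen 2 epimastigotes grown at 28 °C in BHI-tryptose with 5% foetal calf serum. Late-log cells seeded at 3×10⁶/mL in 24-well plates with compound from DMSO stock (final DMSO ≤0.8%; control 0.8% DMSO). A610 read at day 0 and day 5. Growth inhibition calculated from the corrected absorbance ratio to control; IC50 is the concentration giving 50% of the control ratio.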

Assay [2] deals with Leishmania braziliensis. Kind of assay: Ratio of compound IC50 to Miltefosine IC50 for Leishmania braziliensis MHOM/BR/00/LTB300 promastigotes. Format: functional.
For assay [3], the system named is Leishmania pifanoi. Briefly: Antileishmanial activity against Leishmania pifanoi MHOM/VE/57/LV135 promastigotes assessed as parasite viability after 5 days by MTT assay. Format: functional, organism-based. Conditions: MHOM/VE/57/LV135, 120 h. Summed up:
(§1)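 Promastigotes (L. braziliensis, L. pifanoi) grown at 28 °C in axenic RPMI with 5% FBS. T. cruzi CL Brener epimastigotes grown in BHI-tryptose with 5% foetal serum. 24-well plates, 1 mL/well, seeded from exponential-phase culture. Compounds in DMSO, added at several concentrations (0.5–50.0) and kept 5 days. Then MTT 0.4 mg/mL for 3 h at 37 °C. Formazan dissolved in DMSO, OD595 read. Triplicate per concentration, six growth controls. Cytotoxicity % calculated against growth and medium blanks, IC50 derived.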
For orientation: Tetrazolium assays rely on reduction of a dye to a coloured formazan, in cell work by metabolically active cells.

The test system of assay [4] is Leishmania braziliensis. Kind of assay: Antileishmanial activity against Leishmania braziliensis MHOM/BR/00/LTB300 promastigotes assessed as parasite viability after 5 days by MTT assay. As to conditions: MHOM/BR/00/LTB300, 120 h. Format: functional, organism-based. In short, it runs like this:
as §1

The test system of assay [5] is Trypanosoma cruzi. Kind of assay: Antitrypanosomal activity against Trypanosoma cruzi CL Brener epimastigotes assessed as parasite viability after 5 days by MTT assay. Format: functional, organism-based. Conditions: 120 h. Summed up: as §1
The test system of assay [6] is Leishmania pifanoi. Briefly: Antileishmanial activity against Leishmania pifanoi MHOM/VE/57/LV135 promastigotes assessed as parasite viability at 5 uM after 5 days by MTT assay. Format: functional. As to conditions: MHOM/VE/57/LV135, 120 h, read-out: GI. Summed up:
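L. pifanoi LV135 promastigotes grown at 28 °C in axenic RPMI with 5% FBS. Tested at a single concentration of 5.0 over 5 days. MTT 0.4 mg/mL for 3 h at 37 °C, formazan dissolved in DMSO, OD595 read. Percent growth inhibition reported versus untreated growth controls, with medium blanks subtracted.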

The test system of assay [7] is Trypanosoma cruzi. Briefly: Antitrypanosomal activity against Trypanosoma cruzi epimastigotes. Format: functional, organism-based.
Assay [8] concerns the target Cruzipain (Trypanosoma cruzi) (UniProt P25779). Kind of assay: Inhibition of Trypanosoma cruzi cruzipain at 100 uM.
Assay [9] has the same target. Kind of assay: Inhibition of Trypanosoma cruzi cruzipain at 25 uM.
Assay [10] shares this target. Kind of assay: Inhibition of Trypanosoma cruzi cruzipain at 50 uM.

Cruzipain (Trypanosoma cruzi), sequence (P25779 123-467 limits assumed): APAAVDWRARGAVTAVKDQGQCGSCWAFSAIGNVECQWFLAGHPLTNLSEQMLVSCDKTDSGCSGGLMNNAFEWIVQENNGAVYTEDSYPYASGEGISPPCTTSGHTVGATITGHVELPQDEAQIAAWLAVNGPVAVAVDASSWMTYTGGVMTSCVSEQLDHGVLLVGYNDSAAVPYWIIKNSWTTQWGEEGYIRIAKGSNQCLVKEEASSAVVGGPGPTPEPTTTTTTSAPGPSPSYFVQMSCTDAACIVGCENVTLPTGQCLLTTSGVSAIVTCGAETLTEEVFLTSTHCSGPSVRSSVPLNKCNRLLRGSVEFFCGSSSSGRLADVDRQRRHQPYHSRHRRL

`[O-][n+]1onc2ccc(/C=C/Sc3ccc(Cl)cc3)cc21`: the IC50 in assay [1] was determined as 1900 nM; in assay [3], 4600 nM; in [4], 900 nM; in assay [5], 1000 nM. The “Ratio IC50” value in assay [2] worked out at 10.

In the case of `CCCCCCCCCCCCCCCCOP(=O)([O-])OCC[N+](C)(C)C` [MILTEFOSINE], the concentration for half-maximal inhibition (IC50) in assay [4] amounted to 9000 nM. Besides, the inhibition of growth at 5 µM in [6] came to 85.5%.

In the case of `[O-][n+]1onc2ccc(/C=C\Sc3ccccc3)cc21`, the “Ratio IC50” value in assay [2] was 10. The figures for the IC50 in assay [3], in assay [7] and in assay [4] were 4500 nM, 3800 nM and 900 nM, respectively. Moreover, the values for the inhibition in assay [8], in assay [9] and in assay [10] were 30%, 11% and 22%, respectively.

One may read the IC50 as the concentration at which inhibition is half-maximal. Usually inhibition stands for the drop in the measured response relative to a control, in per cent. The low end stands for a response near the control, the high end for a response far below the control.

(Values after ChEMBL document CHEMBL1156117, “Anti-trypanosomatid benzofuroxans and deoxygenated analogues: synthesis using polymer-supported triphenylphosphine, biological evaluation and mechanism of action studies” (Eur J Med Chem, 2009).)
